According to ChEMBL document CHEMBL1148787, “Novel substituted (pyridin-3-yl)phenyloxazolidinones: antibacterial agents with reduced activity against monoamine oxidase A and increased solubility” (J Med Chem, 2007):
In brackets after ≈: the same amount, converted by molar mass.

Columns and labels:
Staphylococcus aureus = test: Antibacterial activity against methicillin-susceptible Staphylococcus aureus AP601055; type: functional
Method in brief: (§1)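 CLSI broth microdilution, 64 to 0.06 µg/mL, 2% DMSO final. Media: S. aureus, Mueller Hinton broth; H. influenzae, MHB plus 0.5% yeast extract, 15 µg/mL hematin, 1.5 µg/mL NAD; S. pneumoniae, MHB plus 0.65% lysed horse blood. 35 °C, aerobic (S. aureus) or 5% CO2.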

Homo sapiens = organism: Homo sapiens; test: Protein binding in human plasma; conditions: read-out: PPB (converted)
Haemophilus influenzae = test: Antibacterial activity against Haemophilus influenzae ATCC 51907; type: functional; method in brief: as §1
[1] = molecular target: T1, Amine oxidase [flavin-containing] A (Homo sapiens, UniProt P21397); test: Inhibition of human liver MAOA expressed in yeast
T1 sequence (P21397 whole entry): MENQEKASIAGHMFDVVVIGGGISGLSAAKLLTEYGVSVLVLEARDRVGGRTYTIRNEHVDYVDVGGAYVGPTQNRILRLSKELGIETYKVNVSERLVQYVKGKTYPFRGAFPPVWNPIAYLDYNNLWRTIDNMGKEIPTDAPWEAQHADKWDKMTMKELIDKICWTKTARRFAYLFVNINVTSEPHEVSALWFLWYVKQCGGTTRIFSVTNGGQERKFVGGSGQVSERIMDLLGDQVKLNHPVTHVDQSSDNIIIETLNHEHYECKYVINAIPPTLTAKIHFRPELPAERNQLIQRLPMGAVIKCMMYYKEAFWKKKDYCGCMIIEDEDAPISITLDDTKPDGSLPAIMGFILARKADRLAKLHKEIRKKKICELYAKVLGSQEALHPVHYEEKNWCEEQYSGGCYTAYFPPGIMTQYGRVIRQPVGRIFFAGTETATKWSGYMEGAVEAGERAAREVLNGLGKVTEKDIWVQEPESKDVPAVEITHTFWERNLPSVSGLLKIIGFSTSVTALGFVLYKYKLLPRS

[2] = Solubility by nephelometric analysis; type: physicochemical
Method in brief: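 Nephelometry after diluting compounds into the MAO-A assay mixture (100 mM potassium phosphate, pH 7.4).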

Streptococcus pneumoniae [3] = test: Antibacterial activity against penicillin-susceptible Streptococcus pneumoniae AP671401; type: functional; method in brief: as §1
Streptococcus pneumoniae [4] = test: Antibacterial activity against linezolid-resistant Streptococcus pneumoniae; type: functional
Method in brief: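 Broth microdilution per CLSI guidelines. Compounds were dissolved in 100% DMSO and diluted to 2% DMSO (v/v), 64 to 0.06 µg/mL, in 2.2% (w/v) Mueller Hinton broth with 0.65% (v/v) lysed horse blood. Plates were incubated at 35 °C in 5% CO2 and read at 620 nm.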

[5] = AUC in Wistar rat at 10 mg/kg, iv; type: ADME, organism-based; design: dose 10 mg/kg, route intravenous; conditions: plasma
Method in brief: (§2)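 Groups of three Wistar Han rats; bolus injection via cannulated jugular vein at 2 or 10 mg/kg. Serial 200 µL whole-blood samples at time intervals; plasma levels by LC-MS/MS; parameters by noncompartmental analysis.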

[6] = Half life in Wistar rat at 10 mg/kg, iv; type: ADME, organism-based; design: dose 10 mg/kg, route intravenous; conditions: in vivo; method in brief: as §2
[7] = Clearance in Wistar rat at 10 mg/kg, iv; type: ADME, organism-based; design: dose 10 mg/kg, route intravenous; conditions: in vivo; method in brief: as §2
[8] = Volume of distribution in Wistar rat at 10 mg/kg, iv; type: ADME, organism-based; design: dose 10 mg/kg, route intravenous; conditions: in vivo, read-out: Vdss; method in brief: as §2
Cytochrome P450 2C19 = Cytochrome P450 2C19 (Homo sapiens, UniProt P33261); test: Inhibition of human recombinant CYP2C19; type: ADME
Sequence of Cytochrome P450 2C19 (P33261 whole entry): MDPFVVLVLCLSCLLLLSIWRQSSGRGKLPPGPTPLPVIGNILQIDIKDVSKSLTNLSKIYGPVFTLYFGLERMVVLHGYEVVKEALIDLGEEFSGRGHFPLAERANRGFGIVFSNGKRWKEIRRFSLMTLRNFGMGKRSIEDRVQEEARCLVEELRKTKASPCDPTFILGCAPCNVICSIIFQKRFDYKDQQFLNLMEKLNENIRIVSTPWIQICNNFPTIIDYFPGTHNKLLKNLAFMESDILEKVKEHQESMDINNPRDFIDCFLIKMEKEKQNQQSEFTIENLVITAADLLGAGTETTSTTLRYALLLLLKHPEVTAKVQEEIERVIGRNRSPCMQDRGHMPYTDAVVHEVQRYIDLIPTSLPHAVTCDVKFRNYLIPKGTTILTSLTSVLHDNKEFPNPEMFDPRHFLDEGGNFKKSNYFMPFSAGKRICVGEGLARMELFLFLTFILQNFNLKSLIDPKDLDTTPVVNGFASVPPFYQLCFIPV
Method in brief: (§3)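 Recombinant human P450s, compound at 0.2-20 µM; fluorogenic substrates: 3-cyano-7-ethoxycoumarin (1A2), 7-methoxy-4-trifluoromethylcoumarin (2C9, 2C19), 7-methoxy-4-(aminomethyl)coumarin (2D6). Fluorescence detection; IC50 determined.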

Cytochrome P450 1A2 = molecular target: T2, Cytochrome P450 1A2 (Homo sapiens, UniProt P05177); test: Inhibition of human recombinant CYP1A2; type: ADME; method in brief: as §3
T2 sequence (P05177 whole entry): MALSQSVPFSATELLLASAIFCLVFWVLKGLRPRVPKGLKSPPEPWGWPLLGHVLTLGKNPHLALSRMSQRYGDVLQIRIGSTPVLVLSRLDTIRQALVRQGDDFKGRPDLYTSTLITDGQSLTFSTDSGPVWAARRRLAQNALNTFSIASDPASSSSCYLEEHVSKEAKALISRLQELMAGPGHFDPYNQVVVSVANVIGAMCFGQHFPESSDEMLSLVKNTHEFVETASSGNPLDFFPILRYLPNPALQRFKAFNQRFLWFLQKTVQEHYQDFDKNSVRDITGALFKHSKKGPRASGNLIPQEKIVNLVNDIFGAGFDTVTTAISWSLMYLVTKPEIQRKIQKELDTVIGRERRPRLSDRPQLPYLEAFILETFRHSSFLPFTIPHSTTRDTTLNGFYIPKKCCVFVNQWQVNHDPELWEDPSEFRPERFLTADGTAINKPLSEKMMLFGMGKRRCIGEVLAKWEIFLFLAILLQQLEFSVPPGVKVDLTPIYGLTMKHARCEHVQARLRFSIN

Cytochrome P450 2D6 = Cytochrome P450 2D6 (Homo sapiens, UniProt P10635); test: Inhibition of human recombinant CYP2D6; type: ADME; method in brief: as §3
Sequence of Cytochrome P450 2D6 (P10635 whole entry): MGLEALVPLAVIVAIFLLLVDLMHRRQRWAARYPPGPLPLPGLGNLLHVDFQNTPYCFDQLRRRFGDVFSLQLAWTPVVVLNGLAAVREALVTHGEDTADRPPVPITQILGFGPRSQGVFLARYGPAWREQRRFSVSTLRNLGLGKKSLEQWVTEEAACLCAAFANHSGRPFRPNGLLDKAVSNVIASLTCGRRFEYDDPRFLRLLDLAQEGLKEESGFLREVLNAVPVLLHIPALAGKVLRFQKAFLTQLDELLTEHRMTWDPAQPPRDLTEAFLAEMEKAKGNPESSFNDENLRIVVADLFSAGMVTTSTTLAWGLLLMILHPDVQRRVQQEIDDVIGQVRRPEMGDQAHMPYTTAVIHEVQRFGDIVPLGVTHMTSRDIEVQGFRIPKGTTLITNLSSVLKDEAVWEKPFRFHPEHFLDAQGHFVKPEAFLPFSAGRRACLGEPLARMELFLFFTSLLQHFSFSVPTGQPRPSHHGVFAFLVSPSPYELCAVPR

Cytochrome P450 2C9 = Cytochrome P450 2C9 (Homo sapiens, UniProt P11712); test: Inhibition of human recombinant CYP2C9; type: ADME; method in brief: as §3
Sequence of Cytochrome P450 2C9 (P11712 whole entry): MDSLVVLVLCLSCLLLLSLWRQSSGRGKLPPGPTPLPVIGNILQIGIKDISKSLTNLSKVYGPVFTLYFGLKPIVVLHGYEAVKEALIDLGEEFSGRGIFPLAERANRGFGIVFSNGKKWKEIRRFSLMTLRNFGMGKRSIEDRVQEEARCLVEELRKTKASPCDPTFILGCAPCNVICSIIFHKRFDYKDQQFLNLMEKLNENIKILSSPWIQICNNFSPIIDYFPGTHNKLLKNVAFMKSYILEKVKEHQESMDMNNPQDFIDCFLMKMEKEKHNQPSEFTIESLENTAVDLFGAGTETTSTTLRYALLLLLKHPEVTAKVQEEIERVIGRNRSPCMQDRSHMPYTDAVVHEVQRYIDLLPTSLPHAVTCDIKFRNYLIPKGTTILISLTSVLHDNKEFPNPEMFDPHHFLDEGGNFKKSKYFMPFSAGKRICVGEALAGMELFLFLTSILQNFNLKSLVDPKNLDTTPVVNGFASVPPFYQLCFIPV

Cytochrome P450 3A4 = Cytochrome P450 3A4 (Homo sapiens, UniProt P08684); test: Inhibition of human recombinant CYP3A4; type: ADME
Sequence of Cytochrome P450 3A4 (P08684 whole entry): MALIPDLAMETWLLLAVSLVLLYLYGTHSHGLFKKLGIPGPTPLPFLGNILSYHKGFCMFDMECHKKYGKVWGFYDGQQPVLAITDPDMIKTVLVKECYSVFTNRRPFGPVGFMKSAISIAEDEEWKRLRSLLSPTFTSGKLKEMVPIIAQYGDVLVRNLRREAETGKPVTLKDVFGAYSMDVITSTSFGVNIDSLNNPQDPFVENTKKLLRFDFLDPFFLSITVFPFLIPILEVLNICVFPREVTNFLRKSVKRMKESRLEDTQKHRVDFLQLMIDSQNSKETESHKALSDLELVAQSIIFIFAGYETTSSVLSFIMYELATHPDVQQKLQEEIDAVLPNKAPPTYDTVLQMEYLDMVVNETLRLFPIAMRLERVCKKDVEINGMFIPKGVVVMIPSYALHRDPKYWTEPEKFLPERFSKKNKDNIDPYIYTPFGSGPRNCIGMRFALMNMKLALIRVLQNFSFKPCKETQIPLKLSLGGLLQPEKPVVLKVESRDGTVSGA

Row | SMILES | MIC (Staphylococcus aureus) | fraction unbound (Homo sapiens) | MIC (Haemophilus influenzae) | Ki [1] | solubility kinetic [2] | MIC (Streptococcus pneumoniae [3]) | MIC (Streptococcus pneumoniae [4]) | AUC [5] | half-life [6] | clearance [7] | Vd [8] | IC50 (Cytochrome P450 2C19) | IC50 (Cytochrome P450 1A2) | IC50 (Cytochrome P450 2D6) | IC50 (Cytochrome P450 2C9) | IC50 (Cytochrome P450 3A4)
1 | CN1CCN(CCCC(=O)c2ccc(-c3ccc(N4C[C@H](Cn5ccnn5)OC4=O)cc3F)cn2)CC1 | 1 µg/mL (≈ 1.97 µM) | 0.5 | 8 µg/mL (≈ 15.8 µM) | 10.5 µM | > 400 µM | < 0.06 µg/mL | 0.5 µg/mL (≈ 0.985 µM) |  |  |  |  |  |  |  |  | 
2 | O=C(CCCN1CCOCC1)c1ccc(-c2ccc(N3C[C@H](Cn4ccnn4)OC3=O)cc2F)cn1 | 0.5 µg/mL (≈ 1.01 µM) | 0.35 | 4 µg/mL (≈ 8.09 µM) |  | 100 µM (≈ 49.5 µg/mL) | 0.13 µg/mL (≈ 0.263 µM) | 0.5 µg/mL (≈ 1.01 µM) |  |  |  |  |  |  |  |  | 
3 | O=C(CC1CCNCC1)c1ccc(-c2ccc(N3C[C@H](Cn4ccnn4)OC3=O)cc2F)cn1 | 1 µg/mL (≈ 2.15 µM) |  | 8 µg/mL (≈ 17.2 µM) | 28 µM | > 400 µM | 0.13 µg/mL (≈ 0.28 µM) | 0.5 µg/mL (≈ 1.08 µM) | 800 ng·h/mL | 2.4 h | 196 mL/min/kg | 15 L/kg |  |  |  |  | 
4 | Cc1cn(CC(=O)c2ccc(-c3ccc(N4C[C@H](Cn5ccnn5)OC4=O)cc3F)cn2)cn1 | 0.5 µg/mL (≈ 1.08 µM) | 0.31 | 2 µg/mL (≈ 4.33 µM) | > 5.6 µM | 12.5 µM (≈ 5.77 µg/mL) | < 0.06 µg/mL | 0.5 µg/mL (≈ 1.08 µM) |  |  | > 100 mL/min/kg |  | > 20 µM | > 20 µM | > 20 µM | > 20 µM | > 20 µM
5 | O=C(c1ccc(-c2ccc(N3C[C@H](Cn4ccnn4)OC3=O)cc2F)cn1)C1CCNCC1 | 0.5 µg/mL (≈ 1.11 µM) |  | 4 µg/mL (≈ 8.88 µM) | > 44 µM | 100 µM (≈ 45 µg/mL) | 0.13 µg/mL (≈ 0.289 µM) | 0.5 µg/mL (≈ 1.11 µM) | 4000 ng·h/mL | 2.4 h | 38 mL/min/kg | 3.8 L/kg |  |  |  |  | 
6 | CN1CCN(CCCC(O)c2ccc(-c3ccc(N4C[C@H](Cn5ccnn5)OC4=O)cc3F)cn2)CC1 (some centres not stated) | 2 µg/mL (≈ 3.92 µM) |  | 8 µg/mL (≈ 15.7 µM) | 41 µM | > 400 µM | 0.25 µg/mL (≈ 0.491 µM) | 1 µg/mL (≈ 1.96 µM) |  |  |  |  |  |  |  |  | 
7 | O=C1O[C@@H](Cn2ccnn2)CN1c1ccc(-c2ccc(C(O)CN3CCOCC3)nc2)c(F)c1 (some centres not stated) | 1 µg/mL (≈ 2.13 µM) | 0.67 | 4 µg/mL (≈ 8.54 µM) |  | > 400 µM | 0.25 µg/mL (≈ 0.534 µM) | 2 µg/mL (≈ 4.27 µM) |  |  |  |  |  |  |  |  | 
8 | CC(C)C(O)c1ccc(-c2ccc(N3C[C@H](Cn4ccnn4)OC3=O)cc2F)cn1 (some centres not stated) | 0.5 µg/mL (≈ 1.22 µM) |  | 16 µg/mL (≈ 38.9 µM) | 11.3 µM | > 400 µM | 0.25 µg/mL (≈ 0.608 µM) | 2 µg/mL (≈ 4.86 µM) |  |  |  |  |  |  |  |  | 
9 | O=C1O[C@@H](Cn2ccnn2)CN1c1ccc(-c2cccnc2)c(F)c1 | 0.25 µg/mL (≈ 0.737 µM) |  | 2 µg/mL (≈ 5.89 µM) | < 0.3 µM | 12.5 µM (≈ 4.24 µg/mL) | < 0.06 µg/mL | 1 µg/mL (≈ 2.95 µM) |  |  |  |  | > 20 µM | > 20 µM | 6.6 µM | > 20 µM | 6.8 µM
10 | O=C1O[C@@H](Cn2ccnn2)CN1c1ccc(-c2ccc(CO)nc2)c(F)c1 | 0.25 µg/mL (≈ 0.677 µM) |  | 1 µg/mL (≈ 2.71 µM) |  | 100 µM (≈ 36.9 µg/mL) | 0.13 µg/mL (≈ 0.352 µM) | 1 µg/mL (≈ 2.71 µM) |  |  |  |  | > 20 µM | > 20 µM | > 20 µM | > 20 µM | > 20 µM
11 | C[C@@H](O)c1ccc(-c2ccc(N3C[C@H](Cn4ccnn4)OC3=O)cc2F)cn1 | 0.25 µg/mL (≈ 0.652 µM) |  | 2 µg/mL (≈ 5.22 µM) | 4.3 µM | > 400 µM | < 0.06 µg/mL | 1 µg/mL (≈ 2.61 µM) |  |  |  |  |  |  |  |  | 
12 | O=C1O[C@@H](Cn2ccnn2)CN1c1ccc(-c2ccc(C(O)C3CNC3)nc2)c(F)c1 (some centres not stated) | 64 µg/mL (≈ 151 µM) |  | 64 µg/mL (≈ 151 µM) | 58 µM | > 400 µM | 16 µg/mL (≈ 37.7 µM) | > 64 µg/mL |  |  |  |  |  |  |  |  | 
